Reference: ChEMBL document CHEMBL3588757, “Structure-based design, synthesis and biological testing of piperazine-linked bis-epipodophyllotoxin etoposide analogs” (Bioorg Med Chem, 2015)

Tests used:
Type in all cases: functional
[1] = system: HCT-116; assay: Cytotoxicity against human HCT116 cells assessed as cell growth at 50 uM by SRB assay; conditions: read-out: Activity
In short: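 Measured in the NCI-60 human tumour cell line panel using five-dose testing. Growth was recorded at each dose for each cell line, and a GI50 was derived for each line.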

[2] = system: UACC-257; assay: Cytotoxicity against human UACC257 cells assessed as cell growth at 50 uM by SRB assay; conditions: read-out: Activity
[3] = system: IGROV-1; assay: Cytotoxicity against human IGROV1 cells assessed as cell growth at 50 uM by SRB assay; conditions: read-out: Activity
[4] = system: OVCAR-4; assay: Cytotoxicity against human OVCAR4 cells assessed as cell growth at 50 uM by SRB assay; conditions: read-out: Activity
[5] = system: 786-0; assay: Cytotoxicity against human 786-0 cells assessed as cell growth at 50 uM by SRB assay; conditions: read-out: Activity
[6] = system: TK-10; assay: Cytotoxicity against human TK10 cells assessed as cell growth at 50 uM by SRB assay; conditions: read-out: Activity
[7] = system: MDA-MB-231; assay: Cytotoxicity against human MDA-MB-231/ATCC cells assessed as cell growth at 50 uM by SRB assay; conditions: read-out: Activity
[8] = system: NCI-H226; assay: Cytotoxicity against human NCI-H226 cells by SRB assay
In short: (§1)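 NCI-60 panel screen; 5-dose testing giving GI50 per cell line, plus a single 10 µM one-dose test. Method details not given beyond the NCI screen.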

[9] = system: NCI-H23; assay: Cytotoxicity against human NCI-H23 cells by SRB assay; in short: as §1
[10] = system: KM12; assay: Cytotoxicity against human KM12 cells by SRB assay; in short: as §1
[11] = system: SF-268; assay: Cytotoxicity against human SF268 cells by SRB assay; in short: as §1
[12] = system: MDA-MB-435; assay: Cytotoxicity against human MDA-MB-435 cells by SRB assay; in short: as §1
[13] = system: SK-MEL-5; assay: Cytotoxicity against human SK-MEL-5 cells by SRB assay; in short: as §1
[14] = read-out: LC50 (the source's name)
[15] = read-out: pLC50 (the source's name) (converted)

COc1cc([C@@H]2c3cc4c(cc3[C@@H](NC(=O)CN3CCN(CCCCCCCCCCN5CCN(CC(=O)N[C@@H]6c7cc8c(cc7[C@@H](c7cc(OC)c(O)c(OC)c7)[C@H]7C(=O)OC[C@@H]76)OCO8)CC5)CC3)[C@H]3COC(=O)[C@H]23)OCO4)cc(OC)c1O
growth at 50 µM [1]: -51%
growth at 50 µM [2]: -58%
growth at 50 µM [3]: -41%
growth at 50 µM [4]: -77%
growth at 50 µM [5]: -78%
growth at 50 µM [6]: -98%
growth at 50 µM [7]: -54%
GI50 ([8]; read-out: GI50): 469 nM
CC50 [8, 14]: 22600 nM
TGI ([8]; read-out: TGI): 9320 nM
GI50 ([8]; read-out: pGI50 (converted)): 468 nM
CC50 [8, 15]: 22400 nM
TGI ([8]; read-out: pTGI (converted)): 9330 nM
GI50 ([9]; read-out: GI50): 181 nM
CC50 [9, 14]: 9300 nM
TGI ([9]; read-out: TGI): 1320 nM
GI50 ([9]; read-out: pGI50 (converted)): 182 nM
CC50 [9, 15]: 9330 nM
TGI ([9]; read-out: pTGI (converted)): 1320 nM
GI50 ([10]; read-out: GI50): 892 nM
CC50 [10, 14]: > 50000 nM
TGI ([10]; read-out: TGI): 2950 nM
GI50 ([10]; read-out: pGI50 (converted)): 891 nM
CC50 [10, 15]: > 50100 nM
TGI ([10]; read-out: pTGI (converted)): 2950 nM
GI50 ([11]; read-out: GI50): 452 nM
CC50 [11, 14]: > 50000 nM
TGI ([11]; read-out: TGI): 1940 nM
GI50 ([11]; read-out: pGI50 (converted)): 457 nM
CC50 [11, 15]: > 50100 nM
TGI ([11]; read-out: pTGI (converted)): 1950 nM
GI50 ([12]; read-out: GI50): 295 nM
TGI ([12]; read-out: TGI): 1230 nM
GI50 ([12]; read-out: pGI50 (converted)): 295 nM
TGI ([12]; read-out: pTGI (converted)): 1230 nM
GI50 ([13]; read-out: GI50): 5240 nM
CC50 [13, 14]: 35400 nM
TGI ([13]; read-out: TGI): 13600 nM
GI50 ([13]; read-out: pGI50 (converted)): 5250 nM
